We go through 20 sequences from the EternaBench riboswitch data.

What is called apparent Kd is a dissociation constant that holds for the conditions of the assay.

In the data set the test system is MS2 coat protein. Kind of data set: apparent Kd, MS2 coat protein; higher = weaker binding; RNA-MaP array; FMN 200 µM where present. Summed up: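 Two titrations, one without ligand and one with constant ligand, were run with SNAP-549-labelled MS2 coat protein from 0.7 or 1.5 nM, doubling to 3 µM. The targets were designs transcribed by stalled E. coli RNA polymerase on Illumina sequencing-chip clusters, in 100 mM Tris-HCl pH 7.5, 80 mM KCl, 4 mM MgCl2, BSA, DTT, yeast tRNA and Tween-20. The apparent Kd is the median of filtered per-cluster binding-curve fits, with green signal normalised to red-channel RNA signal and control-cluster median Fmax.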

Setting [1] is: designed as: OFF switch for flavin mononucleotide, no ligand.
Setting [2] is: ligand present: flavin mononucleotide, designed as: OFF switch for flavin mononucleotide.
Where [3] appears, read: designed as: ON switch for flavin mononucleotide, no ligand.
Setting [4] is: ligand present: flavin mononucleotide, designed as: ON switch for flavin mononucleotide.

On to “UCGCGGGUGCAGAAGGGAUAGGCCUAUUGUCGUGGUGUCUAAACUUAACAUGAGGAUCACCCAUGUCAGGAUAUGCCCACGCGA”, for which the “apparent Kd” value is, setting by setting: under setting [1], 11.6 nM; under setting [2], 13.5 nM.
In the case of “CUUUUGUGAGGAUAUUAGUAGUUUAUAAUUGGUGUUAUUACUGAGAAGGCACAUGAGGAUCACCCAUGUACAAC”, the “apparent Kd” value amounted to 47.9 nM under setting [1] and 181 nM under setting [2].
Take “GGAAAACAUGAGGAUCACCCAUGUGAGGAUAUCGAUGUCCAAAAAAAAGUGCGGGACUCGAGAAGGCACUUGGU”: the “apparent Kd” value under setting [1] came out at 57.1 nM and the “apparent Kd” value under setting [2] is 58.4 nM.
Consider “UGGUACUAGGGAGGAUAUGGGAAGAUACAUGAGGAUCACCCAUGUUUAAGAAUGCCGAGAGGCAACUAGAAGGCCCUAGUACCU”, for which the “apparent Kd” value by setting is: under setting [3], 1050 nM; under setting [4], 45.3 nM.
Consider “GCGAUGAUCGAGAAGGCCACUACAUGAGGAUCACCCAUGUCGUGGUGUAUUGGAGGAUAUCGAUCGGCGUCUUAUGAGGAUAUA”, for which the “apparent Kd” value under setting [1] was 5.17 nM and the “apparent Kd” value under setting [2] is 5.65 nM.
For “UGAUGACCUGUACCUAGUUGGUGACAUGAGGAUCACCCAUGUCAGGAUAUCGGGUUUGAAAACAACGAGAAGGGACAACGGGCG”, the “apparent Kd” value was 12.6 nM under setting [1] and 13 nM under setting [2].
For “AAAAUCUAUUGAGGAUAUUCAUACACUACAUACGAAGAAGGCAAACAAUCAUGAGGACAUGAGGAUCACCCAUGUUGUGACCAU”, the “apparent Kd” value stood at 24 nM under setting [3] and 15.5 nM under setting [4].
As to “UGGUACUAGGGAGGAUAUGGGAAGAUACAUGAGGAUCACCCAUGUUAAAGAAUGCCGAGAGGCAACUAGAAGGCCCUAGUACCU”, the “apparent Kd” value stood at 293 nM under setting [3] and 16.3 nM under setting [4].
Turning to “CAUCGGAAGCAGAAGGCAUGAACGGACAUGAGGAUCACCCAUGUUGGAAACUCAUGCCCGAAAGAUGAGGAUAUGCGUCCGGGU”, the “apparent Kd” value stood at 72.8 nM under setting [1] and 17 nM under setting [2].
Regarding “UCUGGUCGAGGAUAUACAUGAGGAUCACCCAUGUUGAUCAAGCGACUUCGGUCGCAAUGUAGAAGGCGACCAGA”, the “apparent Kd” value came out at 627 nM under setting [1] and 182 nM under setting [2].
As to “AGAUGACAAUGUCAUCUUCGUCGGACAUGAGGAUCACCCAUGUAGGAUAUGCUACUCAAAGAGUAGCAGAAGGACAUGUGUCUU”, the “apparent Kd” value under setting [1] amounted to 19.7 nM and the “apparent Kd” value under setting [2] turned out to be 41.1 nM.
The like results for “CUGGUUGUCGAGGAUAUGCACCGGCUCGCUGACGCAGAAGGCGACACAUGAGGAUCACCCAUGUCGGUUCGCGA” were, in that order, 15.6 nM and 31.3 nM.
In the case of “CGCAAGUAUACAUGAGGAUCACCCAUGUCAGAUAGGGUAAUCAGAAGGUACAAUUAGAGAUAGAGUAAGGAUAUGAAAUUUGCG”, the “apparent Kd” value under setting [3] worked out at 865 nM and the “apparent Kd” value under setting [4] came to 314 nM.
For “GUGUAGAUAGGAUAUGCUUUGAGCUUAUGAGAGUAUGCUCGACAUGAGGAUCACCCAUGUAGAAGGGUUUACAC”, under setting [2], the “apparent Kd” value came out at 52.5 nM.
With “UUUGGGAACUCUAUGGGCCGCUACAUGAGGAUCACCCAUGUGCAGGAUAUAGGCGUUACUACCACCUAGAAGGGCACAGAAUGA”, the “apparent Kd” value runs as follows: under setting [1], 32.5 nM; under setting [2], 47.6 nM.
Regarding “GCAGGAUAAGUCAGGAUAUACCUAUGGAUACAUAGGUAGAAGGGACAUGAGGAUCACCCAUGUUACUCGCCUGC”, the “apparent Kd” value was found to be 12.6 nM under setting [1] and 23.6 nM under setting [2].
As for “AAGAAAGAAACAUAGGAUAUCAAGGAUAUAACAUGAGGAUCACCCAUGUAAAUACGAAAGUAUAAUGAGAAGGAUGGAUGAUCUAC”, the “apparent Kd” value by setting is: under setting [3], 238 nM; under setting [4], 437 nM.
As to “GGUGGCGACGAGAAGGUUCACACAUGAGGAUCACCCAUGUAUGACAUGAGGAUCACCCAUGUAAGGGAGGAUAUUGGAUUUACC”, the “apparent Kd” value was found to be 92.8 nM under setting [1] and 91.4 nM under setting [2].
For “GGUUGUCAUAGUCAUCCUUAACGAACAUGAGGAUCACCCAUGUAGGAUAUGCUACUCAAAGAGUAGCAGAAGGGCGUGUGUCUU”, the “apparent Kd” value under setting [1] came to 56.6 nM and the “apparent Kd” value under setting [2] was determined as 62.9 nM.
On to “AUAUAAUAUCAGGAUAUGACUAGCUGCGGCUAGUCAGAAGGGAUGACAUGAGGAUCACCCAUGUGAUCAUAUAU”, for which the “apparent Kd” value is 33.2 nM under setting [1] and 151 nM under setting [2].
